Laboratory results reported in ChEMBL document CHEMBL1132304, “Characterization of "mini-nucleotides" as P2X receptor agonists in rat cardiomyocyte cultures. An integrated synthetic, biochemical, and theoretical study” (1999).
Calls of active or inactive are those of the source. The rule behind the calls is not given here.

How the values were obtained:
[1] = species on record: Rattus norvegicus; assay: In vitro effect on intracellular ca++ elevation was determined in comparison to the ATP at 10 uM on rat cardiomyocytes; Not active; format: functional
In short: (§1)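 Cultured neonatal rat cardiomyocytes (3-5 days in vitro) on coverglasses were loaded with indo-1, and [Ca²⁺]i was estimated by the 405/495 nm emission ratio method under UV epifluorescence. Ligand was added at 100 µM, with ATP 10 µM as reference. The read-out was [Ca²⁺]i elevation in nM above the 100 nM basal level, from 2-3 experiments.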

[2] = species on record: Rattus norvegicus; assay: In vitro effect on intracellular ca++ elevation was determined in comparison to the ATP at 10 uM on rat cardiomyocytes; Ca++ elevation; Not active; format: functional; in short: as §1
[3] = species on record: Rattus norvegicus; assay: Compound was evaluated 1 min after drug application on rat cardiomyocytes; format: functional; design: concentration or dose not given beside the values
In short: (§2)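 Neonatal rat cardiomyocyte cultures (3-5 days in vitro, spontaneously contracting monolayers on collagen/gelatin-coated coverglasses) exposed to ligand at 100 µM. Contraction rate was recorded by video motion detector under phase-contrast microscopy at 37 °C in 95% air/5% CO₂, 1 min after drug application. The read-out was % reduction of heart rate from representative experiments.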

[4] = species on record: Rattus norvegicus; assay: In vitro effect on intracellular ca++ elevation was determined in comparison to the ATP at 10 uM on rat cardiomyocytes; Ca++ elevation; format: functional; in short: as §1
[5] = species on record: Rattus norvegicus; assay: In vitro effect on intracellular ca++ elevation in comparison to the ATP at 10 uM on rat cardiomyocytes.; format: functional; in short: as §1
[6] = species on record: Rattus norvegicus; assay: Inhibition of Ca++ elevation was determined in CPX treated cardiac cells in rat; No inhibition; format: functional, cell-based
[7] = species on record: Rattus norvegicus; assay: Inhibition of Ca++ elevation was determined in PPADS treated cardiac cells in rat; Complete inhibition; format: functional, cell-based
[8] = species on record: Rattus norvegicus; assay: In vitro effect on intracellular ca++ elevation was determined in comparison to the ATP at 10 uM on rat cardiomyocytes; Ca++ elevation; Not avtive; format: functional; in short: as §1
[9] = species on record: Rattus norvegicus; assay: Inhibition of Ca++ elevation was determined in PPADS treated cardiac cells in rat; format: functional
In short: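 Neonatal rat cardiomyocyte cultures. Cells were incubated 5 min with 100 µM PPADS (P2-R antagonist) before the agonist was added at 100 µM (ATP at 10 µM). Intracellular Ca²⁺ was measured by the indo-1 405/495 nm emission ratio (Grynkiewicz ratio method). Scored as complete inhibition (+), no inhibition (−), or partial.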

[10] = species on record: Rattus norvegicus; assay: Compound was evaluated 1 min after drug application on rat cardiomyocytes; Not active; format: functional; in short: as §2
[11] = species on record: Rattus norvegicus; assay: Inhibition of Ca++ elevation was determined in CPX treated cardiac cells in rat; Complete inhibition; format: functional, cell-based
[12] = species on record: Rattus norvegicus; assay: Inhibition of Ca++ elevation was determined in PPADS treated cardiac cells in rat; No inhibition; format: functional, cell-based
[13] = species on record: Rattus norvegicus; assay: Inhibition of Ca++ elevation was determined in CPX treated cardiac cells in rat; Complete inhibition; Complete inhibition; format: functional, cell-based

SMILES	Reduction of heart rate [3] [%]	Ca2+ elevation [4] [nM]	inhibition [7]	further results
Cn1c(=O)c2c(nc(Sc3ccccc3)n2CCOP(=O)(O)OP(=O)(O)OP(=O)(O)O)n(C)c1=O	–	–	–	Ca2+ elevation [1]: inactive
Cn1c(=O)c2c(ncn2CCCOP(=O)(O)OP(=O)(O)OP(=O)(O)O)n(C)c1=O	–	–	–	Ca2+ elevation [2]: inactive
Cn1c(=O)c2c(nc(Br)n2CCOP(=O)(O)O)n(C)c1=O	17	54	–	–
Cn1c(=O)c2c(ncn2CCOP(=O)(O)OP(=O)(O)OP(=O)(O)O)n(C)c1=O	64	–	Total inhibition	Ca2+ elevation [5]: 87 nM; inhibition [6]: inactive
Cn1c(=O)c2c(ncn2CCCOP(=O)(O)O)n(C)c1=O	–	–	–	Ca2+ elevation [8]: inactive
CCOc1nc2c(c(=O)n(C)c(=O)n2C)n1CCOP(=O)(O)O	–	–	–	Ca2+ elevation [1]: inactive
Cn1cnc2c1c(=O)n(CCCOP(=O)(O)O)c(=O)n2C	–	–	–	Ca2+ elevation [8]: inactive
Cn1c(Br)nc2c1c(=O)n(CCOP(=O)(O)OP(=O)(O)OP(=O)(O)O)c(=O)n2C	50	94	Total inhibition	–
Nc1ncnc2c1ncn2[C@@H]1O[C@H](COP(=O)(O)OP(=O)(O)OP(=O)(O)O)[C@@H](O)[C@H]1O [ADENOSINE TRIPHOSPHATE]	–	–	–	inhibition [6]: inactive; Inhibition [9]: 60%
CCOc1nc2c(c(=O)n(C)c(=O)n2C)n1CCOP(=O)(O)OP(=O)(O)OP(=O)(O)O	–	–	–	Ca2+ elevation [8]: inactive
Cn1c(=O)c2c(nc(Br)n2CCOP(=O)(O)OP(=O)(O)OP(=O)(O)O)n(C)c1=O	32	37	–	–
Cn1c(Br)nc2c1c(=O)n(CCOP(=O)(O)O)c(=O)n2C	–	80	Total inhibition	NA [10]: inactive; inhibition [6]: inactive
Cn1c(=O)c2c(nc(Cl)n2CCOP(=O)(O)O)n(C)c1=O	95	49	–	inhibition [6]: inactive
Cn1c(=O)c2c(ncn2CCOP(=O)(O)O)n(C)c1=O	16	80	Total inhibition	inhibition [11]: Total inhibition
Cn1cnc2c1c(=O)n(CCOP(=O)(O)OP(=O)(O)OP(=O)(O)O)c(=O)n2C.N.N.N.N	3	54	–	inhibition [12]: inactive; inhibition [11]: Total inhibition
Cn1cnc2c1c(=O)n(CCCOP(=O)(O)OP(=O)(O)OP(=O)(O)O)c(=O)n2C.N.N.N.N	–	60	–	–
Cn1cnc2c1c(=O)n(CCOP(=O)(O)O)c(=O)n2C.N.N	10	61	Total inhibition	inhibition [13]: Total inhibition
Cn1c(=O)c2c(nc(Cl)n2CCOP(=O)(O)OP(=O)(O)OP(=O)(O)O)n(C)c1=O	28	29	Total inhibition	inhibition [6]: inactive
Cn1c(Sc2ccccc2)nc2c1c(=O)n(CCOP(=O)(O)O)c(=O)n2C	–	–	–	Ca2+ elevation [1]: inactive
Cn1c(=O)c2c(nc(Sc3ccccc3)n2CCOP(=O)(O)O)n(C)c1=O	–	–	–	Ca2+ elevation [1]: inactive
